Published values collected from several papers.
Compare with care: the assays were run in different laboratories.
Target: Calcium/calmodulin-dependent protein kinase type II subunit gamma (CAMK2G, Homo sapiens, UniProt Q13555)

| Compound | test | setting | remaining binding [%] |
| --- | --- | --- | --- |
| O=C(O)[C@H]1[C@H](Cn2nnc3ccccc3c2=O)CC[C@@H]1C(=O)c1ccc(OCCC2CCOCC2)cc1 | cell-free assay, competition with immobilised ligand | 1 µM | 90 |
| c1cnn2ncc(-c3ccnc(N4CCC45COC5)n3)c2c1 | binding | 1 µM | 91 |
| COc1cnc(Nc2cccc(S(N)(=O)=O)c2)nc1N1CCN(c2ccccc2)C(=O)C1 | binding, competition with immobilised ligand | 1 µM | 100 |
| CCOC(=O)c1cc2cc(-c3cc(C(=O)NCc4ccc(C(=O)O)cc4)nn3C)ccc2[nH]1 | cell-free assay, competition with immobilised ligand | 0.1 µM | 100 |
| CN(C)c1ncc(F)c(-c2cnn3ncccc23)n1 | binding | 1 µM | 90 |
| CO[C@H]1CC[C@H](CNc2ccc(S(=O)(=O)NC(=O)c3ccc(N4CCN(CC5=C(c6ccc(Cl)cc6)CC(C)(C)CC5)CC4)cc3Oc3cnc4[nH]ccc4c3)cc2[N+](=O)[O-])CC1 | cell-free assay, competition with immobilised ligand | 1 µM | 75 |
| N[C@@H]1CCN(c2nccc(-c3cnn4ncccc34)n2)C1 | binding | 1 µM | 100 |
| COc1ncc2cc3ccccc3nc2c1C#N | cell-free assay, competition with immobilised ligand | 5 µM | 92 |
| COc1ccnn2ncc(-c3ccnc(N(C)C)n3)c12 | binding | 1 µM | 100 |
| O=C(c1ccc(Nc2nccc(-c3cc4ccccc4s3)n2)cc1)N1CCC(N2CCCC2)CC1 | binding, competition with immobilised ligand | 1 µM | 81 |
| CS(=O)(=O)NCC[C@H](NC(=O)c1cncc2c1cnn2-c1ccc(F)cc1)c1ccnc(S(C)(=O)=O)c1 | cell-free assay, competition with immobilised ligand | 1 µM | 99 |
| Cc1cnc(Nc2ccc(C(=O)N3CCC(N4CCCC4)CC3)cc2)nc1-c1cc2ccccc2s1 | binding, competition with immobilised ligand | 1 µM | 74 |
| C=CC(=O)N1CCC(C(=O)NCC(=O)N2CCN(c3nc(-c4cnc(N)nc4C(F)F)nc(N4CCOCC4)n3)CC2)CC1 | binding, competition with immobilised ligand | 1 µM | 100 |
| F[C@@H]1CCN(c2nccc(-c3cnn4ncccc34)n2)C1 | binding | 1 µM | 100 |
| CCS(=O)(=O)c1cc2cc(C[C@](O)(CC(C)(C)c3ccc(F)cc3C(N)=O)C(F)(F)F)[nH]c2cn1 | cell-free assay, competition with immobilised ligand | 1 µM | 100 |
| Nc1ncc2c(n1)-c1c([nH]c3ccc(C#CC4CC4)cc13)CCCC2 | binding, competition with immobilised ligand | 1 µM | 100 |
| O=C(Nc1c[nH]nc1C(=O)NC1CCNCC1)c1cc(F)cc(F)c1 | binding, competition with immobilised ligand | 1 µM | 100 |
| Cc1cc(-n2nc(Cc3cc(F)cc(C(F)(F)F)c3)nc2C)ccc1C(N)=O | cell-free assay, competition with immobilised ligand | 1 µM | 100 |
| O=C(NCCCN1CCOCC1)c1ccc(Nc2nccc(-c3cc4ccccc4s3)n2)cc1 | binding, competition with immobilised ligand | 1 µM | 90 |
| CN(c1nccc(-c2cnn3ncccc23)n1)C1CC1 | binding | 1 µM | 100 |
